Measurements from paper PMC10810238 (Arabian journal of chemistry, 2023).
Where “and” joins values, the source holds several entries; their conditions need not be identical. Equal values may be shown once. Read-outs that look alike come from different tables or passages of the source.

Assays:
[1] = test system: P. falciparum NF54 strain; experiment: In vitro antiplasmodial screening, 3H-hypoxanthine incorporation assay; type: cell-based, Plasmodium falciparum; conditions: for Selectivity Index: L6 IC50 / Pf IC50
Procedure, shortened: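 P. falciparum NF54 erythrocytic stages were grown in human A+ red cells (2.5% haematocrit, 0.3% parasitaemia) in hypoxanthine-free RPMI 1640 with HEPES, NaHCO₃, neomycin and Albumax. Test compound was stocked in DMSO at 10 mg/ml and diluted in medium to […]. Plates ran 48 h at 37 °C under 4% CO₂/3% O₂/93% N₂, then 0.5 µCi ³H-hypoxanthine was added for 24 h. Cells were harvested for scintillation counting. IC50 came from sigmoidal curves by linear regression, with chloroquine as standard.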

[2] = In vitro cytotoxicity with L-6 cells; type: cell-based; conditions: rat, L-6 cells (rat skeletal myoblasts)
[3] = test system: Plasmodium berghei NK 65 strain; experiment: Peter's four-day suppressive test; type: in vivo, Plasmodium berghei in Swiss albino mice; conditions: for % Parasitemia: mean ± SEM
[4] = test system: Plasmodium berghei NK 65 strain; experiment: Mean Survival Time; type: in vivo, Plasmodium berghei in Swiss albino mice
Procedure, shortened: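 Peters' 4-day suppressive design: male and female Swiss albino mice (14–31 g) were inoculated with P. berghei NK 65 and randomised into five groups. Test compound in vehicle (100, 200 or 400 mg/kg) was given orally once daily on days 0–4, first dose 2 h after inoculation. Chloroquine at 100 mg/kg was the positive control and vehicle alone the negative control. Mortality was recorded for 30 days from inoculation.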

In vivo acute toxicity = experiment: In vivo acute toxicity; set-up: species or system Swiss albino mice
Procedure, shortened: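 Male and female Swiss albino mice, 6–8 weeks old, were dosed per OECD guidance. Each group got one oral dose of test compound (100, 200, 400, 2000 or 5000 mg/kg) in 10% DMSO/10% Tween 80/80% water; a vehicle group served as control. Intoxication signs and mortality were watched for the first 30 min, then over 14 d. Mice were weighed on the first and final day (final day 14 d for the three lower doses, 7 d for the two higher). LD50 was the geometric mean of the least lethal dose and the highest non-lethal dose (Lorke). Kidney and liver were examined by histology, with paired t-test statistics.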

[5] = test system: P. falciparum NF 54 strain; conditions: ref Miglianico et al., 2023; cited from earlier work
[6] = Plasmodium falciparum, NF54, read-out: Antiplasmodial (Pf) IC50, NF54 strain, erythrocytic stages
[7] = 100 mg/kg oral daily Days 0-4, Day 4 blood
[8] = 100 mg/kg oral daily Days 0-4, monitored 30 days, (+) = animals survived
[9] = read-out: Antiplasmodial (Pf) IC50, NF54 strain, erythrocytic stages

Structure (SMILES): CCN(CC)CCCC(C)Nc1ccnc2cc(Cl)ccc12 (stereo not shown) [Chloroquine, chloroquine, reference compound]
- Selectivity Index [1]: 33069.00
- IC50 [1, 6]: 2 nM
- IC50 at 72 h [2]: 66100 nM
- % Suppression ± SEM ([3]; 100 mg/kg oral daily Days 0-4): 81.71 ± 1.82%
- % Parasitemia [3, 7]: 2.4 ± 0.08%
- % Suppression ± SEM ([3]; 100 mg/kg oral daily Days 0-4, listed as standard drug): 81.71%
- MST [4, 8]: 30 (+) days

Structure (SMILES): N=C(NO)c1ccc(C(=O)NO)cc1 [Compound 1c, N-Hydroxy-4-(N-hydroxycarbamimidoyl)benzamide]
- Selectivity Index [1]: 27.04
- IC50 [1, 6]: 405 nM
- IC50 at 72 h [2]: 11000 nM

Structure (SMILES): Cl.N=C(N)c1ccc(C(=O)NO)cc1 [Compound 1d, 4-Carbamimidoyl-N-hydroxybenzamide Hydrochloride]
- Selectivity Index [1]: 98.72
- IC50 [1, 6]: < 200 nM
- IC50 [1, 9]: 199 nM
- IC50 at 72 h [2]: 19600 nM

Structure (SMILES): N=C(NO)c1ccc(NC(=S)NOCc2ccccc2)cc1 [Compound 2b, 4-(3-(Benzyloxy)thioureido)-N-hydroxybenzimidamide]
- Selectivity Index [1]: 7.59
- IC50 [1, 6]: 2400 nM
- IC50 at 72 h [2]: 18200 nM

Structure (SMILES): Nc1ccc(C(=O)NO)cc1 [Compound 3b, 4-Aminobenzenecarbohydroxamic acid]
- Selectivity Index [1]: 44.92
- IC50 [1, 6]: < 200 nM
- IC50 [1, 9]: 147 nM
- IC50 at 72 h [2]: 6600 nM
- Mortality D0 (In vivo acute toxicity; 100 mg/kg bdw oral, 4 mice): 0
- Mortality D1 (In vivo acute toxicity; 100 mg/kg bdw oral, 4 mice): 0
- Mortality D5 (In vivo acute toxicity; 100 mg/kg bdw oral, 4 mice): 1
- Mortality D7 (In vivo acute toxicity; 100 mg/kg bdw oral, 4 mice): 0
- Mortality D14 (In vivo acute toxicity; 100 mg/kg bdw oral, 4 mice): 0
- Liver histology (In vivo acute toxicity; 100 mg/kg, 200 mg/kg and 400 mg/kg, mice): mild to moderate vacuolar degeneration of hepatocytes
- Kidney histology (In vivo acute toxicity; 100 mg/kg, mice): Kidney tubular degeneration
- % Mortality (In vivo acute toxicity; 200 mg/kg bdw oral, 4 mice): 0%
- Mortality D0 (In vivo acute toxicity; 200 mg/kg bdw oral, 4 mice): 0
- Mortality D1 (In vivo acute toxicity; 200 mg/kg bdw oral, 4 mice): 0
- Mortality D5 (In vivo acute toxicity; 200 mg/kg bdw oral, 4 mice): 0
- Mortality D7 (In vivo acute toxicity; 200 mg/kg bdw oral, 4 mice): 0
- Mortality D14 (In vivo acute toxicity; 200 mg/kg bdw oral, 4 mice): 0
- Mortality D0 (In vivo acute toxicity; 400 mg/kg bdw oral, 4 mice): 0
- Mortality D1 (In vivo acute toxicity; 400 mg/kg bdw oral, 4 mice): 1
- Mortality D5 (In vivo acute toxicity; 400 mg/kg bdw oral, 4 mice): 0
- Mortality D7 (In vivo acute toxicity; 400 mg/kg bdw oral, 4 mice): 0
- Mortality D14 (In vivo acute toxicity; 400 mg/kg bdw oral, 4 mice): 0
- Kidney histology (In vivo acute toxicity; 400 mg/kg, mice): Severe congestion and edema
- % Mortality (In vivo acute toxicity; 2,000 mg/kg bdw oral, 4 mice): 0%
- Mortality D0 (In vivo acute toxicity; 2,000 mg/kg bdw oral, 4 mice): 0
- Mortality D1 (In vivo acute toxicity; 2,000 mg/kg bdw oral, 4 mice): 0
- Mortality D5 (In vivo acute toxicity; 2,000 mg/kg bdw oral, 4 mice): 0
- Mortality D7 (In vivo acute toxicity; 2,000 mg/kg bdw oral, 4 mice): 0
- Mortality D14 (In vivo acute toxicity; 2,000 mg/kg bdw oral, 4 mice): 0
- Kidney histology (In vivo acute toxicity; 2000 mg/kg, mice): no lesions
- % Mortality (In vivo acute toxicity; 5,000 mg/kg bdw oral, 1 mouse): 0%
- Mortality D0 (In vivo acute toxicity; 5,000 mg/kg bdw oral, 1 mouse): 0
- Mortality D1 (In vivo acute toxicity; 5,000 mg/kg bdw oral, 1 mouse): 0
- Mortality D5 (In vivo acute toxicity; 5,000 mg/kg bdw oral, 1 mouse): 0
- Mortality D7 (In vivo acute toxicity; 5,000 mg/kg bdw oral, 1 mouse): 0
- Mortality D14 (In vivo acute toxicity; 5,000 mg/kg bdw oral, 1 mouse): 0
- Toxicity at the highest concentration limit (In vivo acute toxicity; 5000 mg/kg, single oral dose, mice): no toxicity
- Body weight change (In vivo acute toxicity; with increase in concentration of compound, acute toxicity study, mice): gained additional weight
- % Suppression ± SEM ([3]; 100 mg/kg oral daily Days 0-4): 51.99 ± 10.38%
- % Parasitemia [3, 7]: 6.25 ± 0.95%
- % Suppression ± SEM ([3]; 200 mg/kg oral daily Days 0-4): 78.55 ± 13.35%
- % Parasitemia ([3]; 200 mg/kg oral daily Days 0-4, Day 4 blood): 2.95 ± 1.95%
- % Suppression ± SEM ([3]; 400 mg/kg oral daily Days 0-4): 80.53% and 80.53 ± 3.26%
- % Parasitemia ([3]; 400 mg/kg oral daily Days 0-4, Day 4 blood): 2.6 ± 0.6%
- MST [4, 8]: 24 days
- MST ([4]; 200 mg/kg oral daily Days 0-4, monitored 30 days): 29.5 days
- MST ([4]; 400 mg/kg oral daily Days 0-4, monitored 30 days, (+) = animals survived): 30 (+) days

Structure (SMILES): COc1cc([C@@H]2c3cc4c(cc3[C@H](O)[C@H]3COC(=O)[C@H]23)OCO4)cc(OC)c1OC [Podophyllotoxin, reference compound]
- IC50 at 72 h [2]: 2 nM

Structure (SMILES): CCc1nc(N)nc(N)c1-c1ccc(Cl)cc1 [Pyrimethamine]
- IC50 [5]: 17 nM

Structure (SMILES): CC1(C)N=C(N)N=C(N)N1c1ccc(Cl)cc1 [cycloguanil]
- IC50 [5]: 4.5 nM
